Screens deposited in PubChem BioAssay by Broad Institute.
S100A4 MyoIIA: inhibitors of human S100A4 binding to myosin IIA peptide | P26447 | S100A4/TAMRA-MyoIIA peptide fluorescence polarization | inhibition, % at 10.7 µM | 360,000 compounds, 0.14% hits;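 active = mean inhibition of at least 70% across replicates, with every replicate also reaching that level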
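Test system: S100A4 monomer protein. Medium: HEPES buffer with Ca2+, pH 7.2. Reagent: fluorescent myosin IIA peptide, 5 nM. Compound dosing: single-point compound testing. Timing: 5 min between mix addition and reading. Benchmarks: DMSO neutral and TFP positive wells.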
DENV2 CPE rescue: inhibitors of DENV2 cytopathic effect; DENV2-infected cells, cytopathic effect rescue, plate reader; CPE inhibition, % at 9.99 µM; 350,000 compounds, 1.7% hits; in the data active = CPE inhibition above about 20%, passing the limit was not always enough; tested in BHK-21 cells;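 note: 0% = median of neutral control wells and 100% = median of positive control wells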
Xi reactivation: X-chromosome reactivation activator; activation, % at 7.58 µM; XiGFP mouse fibroblasts, % GFP-positive cells imaging, 3 d; cells co-treated with 5-aza-dC sensitizer; scaled so ellipticine positive control = 100%; 360,000 compounds, 0.055% hits; AID 743238;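 active = mean normalized replicate activation at least 10% and every replicate at or above 10%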;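 note: 0% = median of on-plate neutral control wells and 100% = ellipticine 6 µM median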
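Schedule: 3 d treatment, 15 min room-temperature fixation; system: 68-5-11 XiGFP fibroblast line; buffer or medium: DMEM plus 5-aza-dC sensitizer; control set: ellipticine 6 µM positive control; compound: one concentration, pinned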
E-sel inducer: induces E-selectin expression in human endothelial cells; P16581; HUVEC E-selectin immunofluorescence imaging; normalized: neutral wells 0, TNF-alpha wells 100; activation, % at 7.58 µM; 260,000 compounds, 0.37% hits; AID 686992;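 active = mean E-selectin-positive cell signal at least 10% of the positive control, reached in at least 60% of replicates, without over 20% cell loss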
Target sequence (P16581 whole entry, looked up): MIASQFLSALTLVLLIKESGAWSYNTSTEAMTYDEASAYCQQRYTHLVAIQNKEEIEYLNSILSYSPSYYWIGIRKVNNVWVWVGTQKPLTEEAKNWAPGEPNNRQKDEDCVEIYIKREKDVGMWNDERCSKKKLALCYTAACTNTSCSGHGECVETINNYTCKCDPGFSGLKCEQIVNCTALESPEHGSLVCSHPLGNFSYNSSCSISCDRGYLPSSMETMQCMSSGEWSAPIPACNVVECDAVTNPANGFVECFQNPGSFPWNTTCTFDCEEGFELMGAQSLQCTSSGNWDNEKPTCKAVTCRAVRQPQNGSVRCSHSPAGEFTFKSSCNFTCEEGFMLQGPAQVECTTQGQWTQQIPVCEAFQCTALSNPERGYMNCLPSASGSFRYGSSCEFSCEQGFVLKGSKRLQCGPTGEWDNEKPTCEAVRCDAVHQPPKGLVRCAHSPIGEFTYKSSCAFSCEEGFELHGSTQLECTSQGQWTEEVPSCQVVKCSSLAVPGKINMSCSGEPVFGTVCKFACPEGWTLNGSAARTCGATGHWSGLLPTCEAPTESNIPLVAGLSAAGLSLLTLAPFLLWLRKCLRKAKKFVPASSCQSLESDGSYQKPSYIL
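material = human umbilical vein endothelial cells (HUVEC), E-selectin induction | quantity = 3,000 cells/well | medium = EGM-2 growth medium on 0.1% gelatin-coated wells | technique = immunofluorescence imaging | read-out basis = % PE-positive cells | control set = TNF-alpha positive control, DMSO neutral control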
Numbers without * were called inactive; ! = not confirmed by another sample. In the library only some 2% were active in any assay of this set; here they are far more common.

How did COc1ccc(C)cc1NS(=O)(=O)c1ccc2c(c1)n(C)c(=O)n2C do in these assays?
S100A4 MyoIIA: 6; DENV2 CPE rescue: 6; Xi reactivation: 0

What do the screens show for `O=C(CN1CCN(Cc2ccccc2)CC1)NNC(=O)c1ccc(Cl)cc1`?
S100A4 MyoIIA: -5; DENV2 CPE rescue: -7; Xi reactivation: 0; E-sel inducer: 1

Results for Cc1cc(C(=O)Nc2c(C)cccc2C)n(-c2ccccc2)n1 ?
S100A4 MyoIIA: -1; DENV2 CPE rescue: -4; Xi reactivation: 0; E-sel inducer: 0

Results for C[C@H](CO)N1C[C@H](C)[C@@H](CN(C)S(C)(=O)=O)Oc2ccc(NC(=O)CCCCCC(=O)Nc3ccccc3N)cc2CC1=O ?
S100A4 MyoIIA: 3; DENV2 CPE rescue: 6; Xi reactivation: 0; E-sel inducer: 36*

What do the screens show for `Cc1ccc(S(=O)(=O)Cc2ccccc2Cl)cc1`?
S100A4 MyoIIA: 0; DENV2 CPE rescue: 29*; Xi reactivation: 0

How did COc1ccc(C(=O)NC2CCCCCCC2)cc1OC do in these assays?
S100A4 MyoIIA: 1; DENV2 CPE rescue: 3; Xi reactivation: 0

What do the screens show for `O=C(Nc1ccc2c(c1)[C@H]1C[C@H](CC(=O)N3CCCCC3)O[C@@H](CO)[C@H]1O2)NC1CCCCC1`?
Xi reactivation: 0

Results for CC(C)NC(=O)N(C)C[C@H]1Oc2ccc(NC(=O)Cc3ccccc3)cc2C(=O)N([C@H](C)CO)C[C@@H]1C ?
S100A4 MyoIIA: -1; DENV2 CPE rescue: 52*!; Xi reactivation: -1; E-sel inducer: 1

Results for CN(C)C(=O)[C@H]1[C@H](CO)[C@H]2Cn3c(ccc(C4=CCCCC4)c3=O)[C@H]2N1CC1CC1 ?
S100A4 MyoIIA: -3; DENV2 CPE rescue: 13; Xi reactivation: 0; E-sel inducer: 0

How did C[C@@H]1CCCCO[C@H](CN(C)S(=O)(=O)c2ccc(Cl)cc2)[C@@H](C)CN([C@@H](C)CO)C(=O)c2cc(NC(=O)Nc3ccc(C(F)(F)F)cc3)ccc2O1 do in these assays?
DENV2 CPE rescue: 32*; Xi reactivation: 0; E-sel inducer: 1

How did Cc1ccc2ncccc2c1 do in these assays?
S100A4 MyoIIA: -4; DENV2 CPE rescue: 55*

What do the screens show for `Cc1cc(=O)[nH]c(NN=Cc2cc(Br)ccc2O)n1`?
S100A4 MyoIIA: -7; DENV2 CPE rescue: 2; Xi reactivation: 0; E-sel inducer: 0

How did COc1ccc(NC(=O)Nc2ccc3c(c2)CC(=O)N([C@@H](C)CO)C[C@@H](C)[C@H](CN(C)S(C)(=O)=O)O3)cc1 do in these assays?
S100A4 MyoIIA: 6; DENV2 CPE rescue: 30*; Xi reactivation: 0

How did C[C@@H]1CCCCO[C@H](CN(C)Cc2ccc(C(F)(F)F)cc2)[C@H](C)CN([C@@H](C)CO)C(=O)c2cc(NC(=O)CCC(F)(F)F)ccc2O1 do in these assays?
S100A4 MyoIIA: -22; DENV2 CPE rescue: -3; Xi reactivation: 0; E-sel inducer: inconclusive

How did CCOC(=O)C1(C)CCCN1C(=O)c1ccc(OC)c(F)c1 (stereo not drawn) do in these assays?
S100A4 MyoIIA: -1; DENV2 CPE rescue: -10; Xi reactivation: 0; E-sel inducer: 0

What do the screens show for `C[C@H]1CCCCO[C@H](CN(C)C(=O)Nc2ccccc2)[C@@H](C)CN([C@@H](C)CO)C(=O)c2cc(NC(=O)Nc3ccc(C(F)(F)F)cc3)ccc2O1`?
DENV2 CPE rescue: 60*; Xi reactivation: 0; E-sel inducer: 0

How did O=C(N/N=C/c1cccs1)c1cccnc1 do in these assays?
S100A4 MyoIIA: -1; DENV2 CPE rescue: 14; Xi reactivation: 0; E-sel inducer: 0

How did O=C(c1cccc(F)c1)N1CC[C@H]2[C@H](CO)Nc3ccc(-c4ccc(F)cc4)cc3[C@H]21 do in these assays?
S100A4 MyoIIA: 102*; DENV2 CPE rescue: -1; Xi reactivation: 0; E-sel inducer: 1

Results for CN(Cc1ccccc1)N=Nc1nc[nH]c1C(N)=O ?
S100A4 MyoIIA: -5; DENV2 CPE rescue: 77*; Xi reactivation: 0; E-sel inducer: 0

Results for CC(C)CCNc1nc(N)c([N+](=O)[O-])c(NCCO)n1 ?
S100A4 MyoIIA: -6; DENV2 CPE rescue: -4; Xi reactivation: 0; E-sel inducer: 12

How did C[C@H]1CN([C@@H](C)CO)C(=O)c2cc(C3=CCCC3)cnc2O[C@@H]1CN(C)C(=O)C1CCC1 do in these assays?
S100A4 MyoIIA: 0; DENV2 CPE rescue: -5; Xi reactivation: -1; E-sel inducer: 0

What do the screens show for `COC(=O)c1ccc(=O)c2nc3/c(=C/O)c(O)cc(=O)c3[nH]c12`?
S100A4 MyoIIA: -16; DENV2 CPE rescue: 42*

Results for CC1(C)COC(/C=C/c2cccc([N+](=O)[O-])c2)=N1 ?
S100A4 MyoIIA: 3; DENV2 CPE rescue: 4; Xi reactivation: 0

What do the screens show for `C/C(=N/NC(=O)CCC(=O)Nc1cccc(Cl)c1)c1ccc(C)cc1`?
S100A4 MyoIIA: -3; DENV2 CPE rescue: 28*; Xi reactivation: 0

Results for CCC(=O)N1CC2(CCN(Cc3ccccc3Cl)CC2)c2c([nH]c3cc(OC)ccc23)[C@@H]1CO ?
S100A4 MyoIIA: -10; DENV2 CPE rescue: 24*; Xi reactivation: 0; E-sel inducer: 0

Results for COc1ccc(NC(=O)Nc2ccc3c(c2)C(=O)N([C@H](C)CO)C[C@H](C)[C@H](CN(C)Cc2ccc(C(F)(F)F)cc2)OCCCC[C@H](C)O3)cc1 ?
S100A4 MyoIIA: 157*; DENV2 CPE rescue: -4; Xi reactivation: 0; E-sel inducer: 0

What do the screens show for `C[C@H]1CN([C@@H](C)CO)C(=O)c2c(c3ccccc3n2C)-c2ccccc2CO[C@H]1CN(C)C(=O)Nc1cccc(Cl)c1Cl`?
S100A4 MyoIIA: -20; DENV2 CPE rescue: 2; Xi reactivation: 0; E-sel inducer: -4

Results for CC(=O)Nc1ccc(NC(=O)c2cccc(-c3cc4ccccc4oc3=O)c2)cc1 ?
S100A4 MyoIIA: -2; DENV2 CPE rescue: 2; Xi reactivation: 0; E-sel inducer: 4
